The source made the active and inactive calls. No cut-off for these calls is given here.
What was measured:
ACHN [1] = assay: Induction of CHOP expression in human ACHN cells at 2.5 to 5 uM measured after 24 hrs by Western blotting method; assay type: functional, cell-based
ACHN [2] = assay: Cytotoxicity in human ACHN cells assessed as reduce cell number after 48 hrs by MTS assay; assay type: cell-based
In short: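 ACHN cells exposed to compound for 48 h at 37 °C; viable cell number by MTS read-out. Triplicate determinations; IC50 (concentration reducing cell number by 50%) from 3 independent experiments, ± SD.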

ACHN [3] = assay: Induction of BIP expression in human ACHN cells at 2.5 to 5 uM measured after 24 hrs by Western blotting method; assay type: functional, cell-based
ACHN [4] = assay: Induction of DR5 expression in human ACHN cells by Western blotting method; assay type: functional, cell-based
ACHN [5] = assay: Cytotoxicity in human ACHN cells assessed as viable cells at 1250 to 5000 nM after 48 hrs by MTS assay; assay type: cell-based; details: 5 µM
CAKI-1 = assay: Sensitization of TRAIL-induced apoptosis in human Caki1 cells assessed as reduction in cell viability at 125 to 500 nM preincubated for 2 hrs followed by addition of TRAIL measured after 18 hrs by MTS assay; assay type: functional, cell-based
In short: (§1)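 Caki-1, SN12C or UO-31 renal cells seeded 5000/well, grown overnight at 37 °C, pretreated with compound across a concentration range for 2 h, then TRAIL 50 ng/mL added for 18 h more at 37 °C. Medium: RPMI, 5% FCS with supplements. Viable cells by MTS (2 h, A490); growth inhibition = (media − treatment)/media ×100. Triplicate, ≥3 experiments.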

ACHN [6] = assay: Sensitization of TRAIL-induced apoptosis in human ACHN cells assessed as increase in caspase8 activation at 125 to 1000 nM preincubated for overnight followed by addition of TRAIL for 90 mins measured after 18 hrs by Western blot analysis; assay type: functional, cell-based
In short: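 ACHN cells plated 1.5×10^6/well, grown overnight, treated overnight (18 h) with compound at 125–1000 nM, then TRAIL for 90 min before RIPA lysis (with zVAD-FMK). 20 μg protein immunoblotted for pro- and cleaved caspase-8 and caspase-3; GAPDH loading control. TRAIL given as 200 ng/mL in methods, 50 ng/mL in legend.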

SN12C = assay: Sensitization of TRAIL-induced apoptosis in human SN12C cells assessed as reduction in cell viability at 125 to 500 nM preincubated for 2 hrs followed by addition of TRAIL measured after 18 hrs by MTS assay; assay type: functional, cell-based; in short: as §1
ACHN [7] = assay: Induction of HSP70 expression in human ACHN cells at 2.5 to 5 uM measured after 24 hrs by Western blotting method; assay type: functional, cell-based
UO-31 = assay: Sensitization of TRAIL-induced apoptosis in human UO31 cells assessed as reduction in cell viability at 125 to 500 nM preincubated for 2 hrs followed by addition of TRAIL measured after 18 hrs by MTS assay; assay type: functional, cell-based; in short: as §1
ACHN [8] = assay: Sensitization of TRAIL-induced apoptosis in human ACHN cells assessed as reduction in cell viability preincubated for 2 hrs followed by addition of TRAIL measured after 18 hrs by MTS assay; assay type: functional, cell-based
In short: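 ACHN cells were seeded at 5000/well and rested overnight at 37 °C, in RPMI with 5% FCS, glutamine, NEAA, pyruvate, HEPES and 2-mercaptoethanol. Compound pretreatment ran 2 h, then TRAIL was added to 50 ng/mL for 18 h at 37 °C. Viability was read by MTS (2 h, A490). IC50 values (cell number reduced 50%) came from dose-response curves; triplicates, at least 3 independent experiments, ± SD.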

ACHN [9] = assay: Sensitization of TRAIL-induced apoptosis in human ACHN cells assessed as increase in caspase8 activation at 125 to 1000 nM preincubated for overnight followed by addition of TRAIL for 90 mins measured after 6 hrs by Western blot analysis; assay type: functional, cell-based
ACHN [10] = assay: Reduction cFLIP level in human ACHN cells at 500 nM after 18 hrs by Western blot analysis; assay type: functional, cell-based
In short: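 ACHN cells (RPMI, 5% FBS) plated 1.5×10^6/well, grown overnight at 37 °C, then exposed to compound at 500 nM for 18 h. Lysed in RIPA with protease/phosphatase inhibitors and zVAD-FMK; 20 μg protein per lane immunoblotted with anti-FLIP (7F10); GAPDH as loading control.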

[11] = Glutathione reactivity in DMSO assessed as formation of MIchael adduct with GSH at pH 7.4 after 24 hrs in presence of NAC by HPLC method
In short: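 Withanolide (2.12 μM in DMSO, 0.5 mL) mixed with equal volume of 4.24 μM GSH or NAC solution at pH 7.4, 37 °C. Aliquots taken at 0, 0.5, 2, 4, 8, 24 h, stored −80 °C; unreacted withanolide quantified by C18 HPLC (H2O with 40 mM NH4OAc–MeOH gradient, UV 230 nm) using peak area.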

ACHN [12] = assay: Reduction cFLIP level in human ACHN cells at 125 to 1000 nM after 16 hrs by Western blot analysis; assay type: functional, cell-based
ACHN [13] = assay: Reduction cFLIP level in human ACHN cells at 125 to 1000 nM after 18 hrs by Western blot analysis

| Compound | Activity (ACHN [1]) | Activity (ACHN [2]) | Activity (ACHN [3]) | Activity (ACHN [4]) | Activity (ACHN [5]) | Activity (CAKI-1) | Activity (ACHN [6]) | Activity (SN12C) | Activity (ACHN [7]) | Activity (UO-31) | IC50 (ACHN [8]) [nM] | Activity (ACHN [9]) | Activity (ACHN [10]) | Activity [11] | Activity (ACHN [12]) | Activity (ACHN [13]) |
| --- | --- | --- | --- | --- | --- | --- | --- | --- | --- | --- | --- | --- | --- | --- | --- | --- |
| CC(=O)OC[C@]12CC[C@H]3[C@@H](C[C@H]4O[C@]45CC=CC(=O)[C@]35C)[C@]1(O)CC[C@@]2(O)[C@@](C)(O)[C@H]1CC(C)=C(C)C(=O)O1 | inactive | Toxic | inactive | inactive | Non-Toxic | Active | Active | Active | inactive | Active | 164 | Active | Active | Active | – | – |
| CC(=O)OCC1=C(C)C[C@H]([C@@H](C)[C@H]2CC[C@H]3[C@@H]4C[C@H]5O[C@]56[C@H](OC(C)=O)C=CC(=O)[C@]6(C)[C@H]4CC[C@]23C)OC1=O | Active | – | Active | – | – | – | – | – | Active | – | – | – | – | – | inactive | – |
| CC1=C(C)C(=O)O[C@@H]([C@](C)(O)[C@]2(O)CC[C@@]3(O)[C@@H]4C[C@H]5O[C@]56[C@H](O)C=CC(=O)[C@]6(C)[C@H]4CC[C@]23C)C1 | – | Toxic | – | inactive | Non-Toxic | Active | Active | Active | – | Active | 67 | – | Active | Active | – | – |
| CC1=C(C)C(=O)O[C@@H]([C@](C)(O)[C@]2(O)CC[C@@]3(O)[C@@H]4C[C@H]5O[C@]56CC=CC(=O)[C@]6(C)[C@H]4CC[C@]23C)C1 [WITHANOLIDE E] | inactive | Toxic | inactive | inactive | Non-Toxic | Active | Active | Active | inactive | Active | 489 | – | Active | Active | – | – |
| CC1=C(CO)C(=O)O[C@@H]([C@@H](C)[C@H]2CC[C@H]3[C@@H]4C[C@H]5O[C@]56[C@@H](O)C=CC(=O)[C@]6(C)[C@H]4CC[C@]23C)C1 [WITHAFERIN A] | Active | – | Active | inactive | Toxic | inactive | inactive | inactive | Active | inactive | > 2000 | – | – | Active | – | inactive |
